From ChEMBL document CHEMBL2311257, “Synthesis and antioxidant activity of thymol and carvacrol based Schiff bases” (Bioorg Med Chem Lett, 2013) come the findings set out here.

What all share (assay type): functional
Experiment [1] has as its system Radical scavenging activity. Put plainly: Antioxidant activity assessed as DPPH radical scavenging activity in chloroform solution at 5 ug/mL. In general terms: Loss of DPPH colour is used to gauge radical scavenging.
The test system of experiment [2] is Radical scavenging activity. Put plainly: Antioxidant activity assessed as DPPH radical scavenging activity in chloroform solution at 50 ug/mL.
In experiment [3] the test system is Radical scavenging activity. Put plainly: Antioxidant activity assessed as DPPH radical scavenging activity in chloroform solution at 25 ug/mL.
The test system of experiment [4] is Radical scavenging activity. Put plainly: Antioxidant activity assessed as DPPH radical scavenging activity in ethanol solution at 10 ug/mL. The essentials:
(§1)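 Compound dissolved in ethanol, then ethanolic DPPH added. Incubated 30 min in the dark. DPPH decrease read as absorbance at 517 nm against an ethanol blank, with ascorbic acid as reference. % activity = [(A0 − Ai)/A0] × 100, where A0 is absorbance without compound and Ai with compound. IC50 taken from activity across concentrations.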

In experiment [5] the test system is Radical scavenging activity. The experiment in a line: Antioxidant activity assessed as DPPH radical scavenging activity in chloroform solution.
Experiment [6] concerns Radical scavenging activity. The experiment in a line: Antioxidant activity assessed as DPPH radical scavenging activity in ethanol solution at 25 ug/mL. The essentials: as §1
Experiment [7] relates to Radical scavenging activity. The experiment in a line: Antioxidant activity assessed as DPPH radical scavenging activity in ethanol solution at 5 ug/mL. Put shortly: as §1
Experiment [8] deals with Radical scavenging activity. The experiment in a line: Antioxidant activity assessed as DPPH radical scavenging activity in ethanol solution at 50 ug/mL. Put shortly:
as §1

Experiment [9] deals with Radical scavenging activity. The experiment in a line: Antioxidant activity assessed as DPPH radical scavenging activity in chloroform solution at 100 ug/mL.
Experiment [10] deals with Radical scavenging activity. Put plainly: Antioxidant activity assessed as DPPH radical scavenging activity in ethanol solution at 100 ug/mL. The essentials:
as §1

The subject of experiment [11] is Radical scavenging activity. Put plainly: Antioxidant activity assessed as DPPH radical scavenging activity in ethanol solution. The essentials: as §1
Experiment [12] can be described thus: Antioxidant activity assessed as ABTS radical scavenging activity at 5 ug/mL. The essentials: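 ABTS radical cation solution diluted in ethanol to an absorbance of 0.7–0.9 at 734 nm, 30 °C. Equal volume added to ethanolic compound solution (5 µg/mL). Absorbance read after 1 min and converted to percent inhibition.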
Experiment [13] concerns Radical scavenging activity. The experiment in a line: Antioxidant activity assessed as DPPH radical scavenging activity in chloroform solution at 10 ug/mL.

Converted amounts (≈) assume the structure as drawn. The source made the active and inactive calls. The rule behind the calls is not given here.

Take `Cc1cc(O)c(C(C)C)cc1/N=C/c1ccccc1O`: the Activity turned out to be 23.9% in experiment [1]; 88.1% in experiment [2]; 70.6% in [3]; 49.3% in [4]; 70.7% in experiment [6]; 29.2% in experiment [7]. The Activity was found to be 82% in experiment [8], 91% in experiment [9], 88.3% in experiment [10] and 47.1% in [13]. Also, the values for the IC50 in experiment [5] and in experiment [11] were 14.77 µg/mL (≈ 54.8 µM) and 11.79 µg/mL (≈ 43.8 µM), respectively. Moreover, in [12], the outcome was Active.

For the compound `COc1ccc(/C=N/c2cc(C)c(O)cc2C(C)C)cc1OC`, the Activity in experiment [1] is 25.4%; in experiment [2], 82.3%; in experiment [3], 64.2%; in [4] it was 44.1%; in experiment [6], 67.5%; in experiment [7], 29.1%. For the same compound, the Activity in [8] was 75.5%; in experiment [9], 89.8%; in experiment [10] it was 87.8%; in experiment [13], 43%. In addition, the figures for the IC50 in experiment [5] and in [11] were 20.1 µg/mL (≈ 64.1 µM) and 18.12 µg/mL (≈ 57.8 µM), respectively. Also, in experiment [12], the result was Active.

As for `COc1cc(/C=N/c2cc(C)c(O)cc2C(C)C)cc(OC)c1`, the Activity in [1] was found to be 20.4%; in experiment [2], 79.1%; in experiment [3] it was 61.7%; in experiment [4], 40.7%; in experiment [6] it was 65.7%; in [7], 27.5%. The Activity in [8] amounted to 74.2%; in [9] it was 88.4%; in [10], 85.8%; in experiment [13] it was 39.3%. Further, the IC50 came out at 25.79 µg/mL (≈ 82.3 µM) in experiment [5] and 22.02 µg/mL (≈ 70.3 µM) in [11]. Moreover, the outcome in [12] was Active.

In the case of `COc1cc(/C=N/c2cc(C(C)C)c(O)cc2C)cc(OC)c1`, the Activity in experiment [1] was found to be 21.8%; in [2], 84.2%; in [3], 59.5%; in [4], 40.4%; in experiment [6], 62.9%; in experiment [7], 24.5%. The Activity is 71.5% in [8], 89.1% in experiment [9], 78.4% in [10] and 37% in [13]. Moreover, the IC50 in experiment [5] is 25.47 µg/mL (≈ 81.3 µM); in [11], 26.71 µg/mL (≈ 85.2 µM). Besides, the outcome in [12] was Active.

Regarding `Cc1cc(O)c(C(C)(C)C)cc1/N=C/c1cc(Br)c(O)c(Br)c1`, the Activity was 24.2% in [1]; 85.7% in [2]; 78.5% in experiment [3]; 49% in [4]; 82.8% in experiment [6]; 23.9% in experiment [7]. Besides, the Activity was 95.8% in experiment [8], 95.3% in experiment [9], 95.8% in experiment [10] and 50.3% in [13]. For the same compound, the IC50 stood at 10.69 µg/mL (≈ 24.2 µM) in experiment [5] and 7.55 µg/mL (≈ 17.1 µM) in experiment [11]. For the same compound, the outcome in experiment [12] was Active.

In the case of `Cc1cc(/N=C/c2ccc(C(C)(C)C)cc2)c(C(C)C)cc1O`, the Activity was 49.9% in experiment [4]; 62.1% in [6]; 25% in experiment [7]; 70.2% in experiment [8]; 79.2% in experiment [10]. In addition, the IC50 in experiment [11] is 21.89 µg/mL (≈ 70.7 µM).

For the compound `Cc1cc(/N=C/c2ccc(F)cc2)c(C(C)C)cc1O`, the Activity worked out at 41.1% in experiment [4]; 58.8% in experiment [6]; 22.5% in experiment [7]; 66.3% in experiment [8]; 73.7% in experiment [10]. The IC50 in experiment [11] came out at 32.52 µg/mL (≈ 120 µM).

Turning to `CCc1ccc(/C=N/c2cc(C)c(O)cc2C(C)C)cc1`, the Activity in experiment [4] was found to be 42.1%; in experiment [6] it was 61.3%; in experiment [7], 23.4%; in experiment [8], 75.2%; in [10], 82.3%. Moreover, the IC50 in experiment [11] was 25.34 µg/mL (≈ 90.1 µM).

Consider `Cc1cc(/N=C/c2ccc([N+](=O)[O-])cc2)c(C(C)C)cc1O`, for which the Activity in experiment [4] stood at 32%; in experiment [6], 43%; in experiment [7] it was 17.1%; in experiment [8], 55.8%; in experiment [10] it was 68.6%. In [11], the IC50 was found to be 51.92 µg/mL (≈ 174 µM).

With `Cc1cc(O)c(C(C)(C)C)cc1/N=C/c1ccc(Cl)cc1`, the Activity was 42.6% in [4]; 61.5% in experiment [6]; 29.7% in experiment [7]; 73.9% in experiment [8]; 79.8% in experiment [10]. Also, the IC50 in [11] was determined as 22.2 µg/mL (≈ 73.6 µM).

Turning to `Cc1cc(O)c(C(C)(C)C)cc1/N=C/c1ccc(C(C)(C)C)cc1`, the Activity in experiment [4] was 45.6%; in experiment [6] it was 65.2%; in experiment [7], 27.5%; in experiment [8], 73%; in experiment [10] it was 86.7%. Also, in [11], the IC50 is 20.05 µg/mL (≈ 62 µM).

Take `Cc1cc(O)c(C(C)(C)C)cc1/N=C/c1ccc(Br)cc1`: the Activity amounted to 43.9% in experiment [4]; 59.4% in experiment [6]; 32.8% in experiment [7]; 74.2% in [8]; 81.1% in experiment [10]. In addition, the IC50 in experiment [11] amounted to 20.36 µg/mL (≈ 58.8 µM).

Regarding `Cc1cc(/N=C/c2ccc(C(C)C)cc2)c(C(C)C)cc1O`, the Activity in experiment [4] worked out at 49.5%; in experiment [6], 61.7%; in experiment [7], 25.8%; in [8], 72.4%; in [10] it was 78%. The IC50 in experiment [11] is 21.08 µg/mL (≈ 71.4 µM).

For `Cc1cc(O)c(C(C)(C)C)cc1/N=C/c1ccc([N+](=O)[O-])cc1`, the Activity in [4] is 26%; in [6], 45.3%; in experiment [7], 16.8%; in [8], 62.4%; in [10], 73%. For the same compound, the IC50 in experiment [11] is 47.39 µg/mL (≈ 152 µM).

With `Cc1cc(O)c(C(C)(C)C)cc1/N=C/c1ccc2c(c1)OCO2`, the Activity in [4] was 49.8%; in experiment [6], 68.5%; in experiment [7], 25.1%; in experiment [8] it was 87.5%; in experiment [10], 89.3%. Also, in experiment [11], the IC50 came to 13.64 µg/mL (≈ 43.8 µM).

For the compound `Cc1cc(O)c(C(C)C)cc1/N=C/c1ccc2c(c1)OCO2`, the Activity in experiment [4] came out at 48%; in experiment [6] it was 74.5%; in experiment [7], 27.3%; in experiment [8] it was 82.5%; in experiment [10], 89.5%. The IC50 in experiment [11] was determined as 11.95 µg/mL (≈ 40.2 µM).

Turning to `Cc1ccc(/C=N/c2cc(C)c(O)cc2C(C)C)cc1`, the Activity in [4] was determined as 44.9%; in experiment [6], 60.7%; in [7], 22.1%; in [8] it was 73.4%; in experiment [10] it was 81.3%. For the same compound, the half-maximal inhibitory concentration (IC50) in [11] came out at 25.58 µg/mL (≈ 95.7 µM).

As to `Cc1cc(/N=C/c2ccccn2)c(C(C)C)cc1O`, the Activity in [4] turned out to be 41.2%; in [6], 65.2%; in experiment [7], 23.4%; in [8], 75.5%; in experiment [10], 78.1%. Moreover, the IC50 in experiment [11] is 24.4 µg/mL (≈ 95.9 µM).

With `O=C1O[C@H]([C@@H](O)CO)C(O)=C1O` [ASCORBIC ACID], the Activity in experiment [4] worked out at 45%; in experiment [6], 85%; in experiment [7], 18.9%; in [8] it was 94.4%; in experiment [10], 95.6%. Moreover, the IC50 in experiment [11] was 11.66 µg/mL (≈ 66.2 µM).

`Cc1cc(O)c(C(C)(C)C)cc1/N=C/c1ccccn1`: the Activity in experiment [4] came to 44.7%; in [6], 61%; in experiment [7] it was 22.4%; in experiment [8], 80.7%; in [10], 91.7%. In [11], the IC50 came to 22.27 µg/mL (≈ 83 µM).

Turning to `Cc1cc(O)c(C(C)C)cc1/N=C/c1ccccn1`, the Activity in experiment [4] was 43.6%; in experiment [6], 58.4%; in [7] it was 25.5%; in [8], 74.6%; in [10], 92.8%. For the same compound, in experiment [11], the IC50 was determined as 23.86 µg/mL (≈ 93.8 µM).

`Cc1ccc(C(C)C)c(O)c1` [THYMOL]: the Activity amounted to 5.49% in experiment [4]; 14.7% in experiment [6]; 3.07% in experiment [7]; 21.3% in experiment [8]; 29.5% in experiment [10]. In [11], the IC50 is 167.57 µg/mL (≈ 1120 µM).

Consider `Cc1cc(O)c(C(C)C)cc1/N=C/c1ccc(F)cc1`, for which the Activity in [4] was found to be 44.1%; in experiment [6] it was 62.9%; in experiment [7], 21.7%; in [8] it was 73.2%; in experiment [10] it was 79.2%. For the same compound, the IC50 in experiment [11] stood at 25.59 µg/mL (≈ 94.3 µM).

With `Cc1ccc(/C=N/c2cc(C(C)(C)C)c(O)cc2C)cc1`, the Activity in [4] is 48.4%; in [6] it was 57.7%; in experiment [7], 27.2%; in [8], 69.6%; in experiment [10], 75.7%. In experiment [11], the IC50 came out at 24.32 µg/mL (≈ 86.4 µM).

By IC50 is commonly meant the concentration that inhibits the measured activity by half.
